Measured values of several laboratories.
Protocols differ between the studies behind these lines.
Matrix: plasma

CCNc1nc2c(c(N3CC(=O)Nc4cc(OC)ccc43)n1)CCC2
AUC(0-inf) (female C57BL/6 mouse; intravenous; 4 mg/kg; single dose): 620 ng·h/mL

CCc1cc(OC)c2nccc(N3CCc4c(cc(Cn5ccnc5)cc4-c4cn(C)nc4C(F)(F)F)C3=O)c2c1
AUC(0-inf) (male CD-1 mouse; oral; 50 mg/kg): 108000 ng·h/mL

COc1ccc2nc(-c3ccccn3)c(N(C)c3ccc(F)cc3)n2c1
AUC(0-inf) (male CD-1 mouse; oral; 50 mg/kg; fasted): 969 ng·h/mL

COc1cc(C(=O)N2CCC(N3CCN(C)CC3)CC2)ccc1Nc1ncc2c(n1)N(C)c1ccccc1C(=O)N2C
AUC(0-inf) (mouse; intravenous; 1 mg/kg): 2970 ng·h/mL

CC(C)(C)c1ccc(O)c(CN(Cc2cc(C(C)(C)C)ccc2O)C2CCC(NC(N)=O)CC2)c1 (stereo not shown)
AUC(0-inf) (male C57BL/6 mouse; intraperitoneal; 10 mg/kg; single dose): 10800 ng·h/mL

Cc1nc(-c2cnc(NC(C)C)n(C)c2=O)ccc1Oc1ccnc(-c2cnn(C)c2)c1
AUC(0-inf) (female mouse; oral; 15 mg/kg; single dose): 127000 ng·h/mL

CC[C@H](C)[C@@H]1NC(=O)[C@@](C)(NC(=O)[C@H](CCCNC(=N)N)NC(=O)[C@H](CC(C)C)NC(=O)[C@@H](NC(=O)[C@H](CCC(N)=O)NC(=O)[C@H](CC(C)C)NC(C)=O)[C@@H](C)O)CCCC=CCCC[C@@](C)(C(=O)N[C@@H](CC(C)C)C(=O)N[C@@H](Cc2ccc3ccccc3c2)C(N)=O)NC(=O)[C@H](CCCNC(=N)N)NC(=O)[C@H](CCC(N)=O)NC1=O
AUC(0-inf) (male BALB/c mouse; intravenous; 10 mg/kg): 233000 ng·h/mL

Cc1ccc2cncc(N3CCc4c(cc(Cn5ccnc5)cc4-c4cn(C)nc4C(F)(F)F)C3=O)c2c1
AUC(0-inf) (male CD-1 mouse; intravenous; 3 mg/kg): 3870 ng·h/mL

Cc1noc(C)c1-c1ccc2nc(-c3cnn(CCO)c3)nc(N3CCOCC3c3ccccc3)c2c1 (stereo not shown)
AUC(0-inf) (CD-1 mouse; intravenous; 2 mg/kg): 1760 ng·h/mL

CC=Cc1ccc(O)c(OC)c1
AUC(0-inf) (mouse; intranasal; 100 mg/kg): 10100 ng·h/mL

COc1ccc2nccc(N3CCc4c(cc(Cn5ccnc5)cc4-c4cn(C)nc4C(F)(F)F)C3=O)c2c1
AUC(0-inf) (male CD-1 mouse; oral; 50 mg/kg): 33800 ng·h/mL

Cc1cc(Nc2ccc(S(F)(F)(F)(F)F)cc2)n2ncnc2n1
AUC(0-inf) (male Swiss mouse; oral; 100 mg/kg; single dose): 942 µM·h

CCc1cc(C(=O)NC)c2nccc(N3CCc4c(cc(Cn5ccnc5)cc4-c4cn(C)nc4C(F)(F)F)C3=O)c2c1
AUC(0-inf) (male CD-1 mouse; intravenous; 3 mg/kg): 4180 ng·h/mL

COc1nc(-c2cc(C)c(N[C@@H](C)c3cc(F)cc(F)c3)nn2)ccc1-n1cnc(C)c1
AUC(0-inf) (male CD-1 mouse; intravenous; 1 mg/kg; single dose): 2070 ng·h/mL

COc1cc(OC)c2nccc(N3CCc4c(cc(Cn5ccnc5)cc4-c4cn(C)nc4C(F)(F)F)C3=O)c2c1
AUC(0-inf) (male CD-1 mouse; intravenous; 3 mg/kg): 805 ng·h/mL

CNCCN(C)c1cc(C#N)cc(CCc2cc(C)cc(N)n2)c1
AUC(0-inf) (male BALB/c mouse; intravenous; 2 mg/kg): 181 ng·h/mL
